Laboratory results reported in ChEMBL document CHEMBL2040734, “Benzothiazoles: search for anticancer agents” (2012).

Key:
Format in all cases: functional
MDA-MB-231 = test: Cytotoxicity against human MDA-MB-231 cells assessed as cell growth at 0.01 uM after 48 hrs by sulforhodamine B assay; details: MDA-MB-231, 48 h, read-out: Activity
NCI-H322M = test: Cytotoxicity against human NCI-H322M cells assessed as cell growth at 0.1 uM after 48 hrs by sulforhodamine B assay; details: read-out: Activity
U-251 = test: Cytotoxicity against human U251 cells assessed as cell growth at 0.1 uM after 48 hrs by sulforhodamine B assay; details: U-251, 48 h, read-out: Activity
CAKI-1 = test: Cytotoxicity against human Caki1 cells assessed as cell growth at 0.1 uM after 48 hrs by sulforhodamine B assay; details: CAKI-1, 48 h, read-out: Activity
How it was run: (§1)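 NCI-60 five-dose screen. Cells were grown in RPMI 1640 with 5% FBS and 2 mM L-glutamine and preincubated 24 h. Compound (DMSO stock) was tested at 0.01, 0.1, 1, 10 and 100 µM for 48 h at 37 °C. Cells were fixed in situ with cold TCA (final 10%) and stained with 0.4% SRB. A515 was read, and percent growth was calculated against time-zero and control plates.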

TK-10 = test: Cytotoxicity against human TK10 cells assessed as cell growth at 100 uM after 48 hrs by sulforhodamine B assay; details: TK-10, 48 h, read-out: Activity
DU-145 = test: Cytotoxicity against human DU145 cells assessed as cell growth at 100 uM after 48 hrs by sulforhodamine B assay; details: DU-145, 48 h, read-out: Activity
How it was run: (§2)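 Five-dose NCI panel run at 0.01, 0.1, 1, 10 and 100 µM. Cells were in RPMI 1640 with 5% FBS and 2 mM L-glutamine, seeded at 5000–40,000 cells/well and pre-incubated 24 h. Drug was diluted from a DMSO stock into medium with 50 µg/ml gentamicin. Exposure was 48 h at 37 °C, 5% CO2. Cells were fixed with cold TCA and stained with 0.4% SRB, read at 515 nm. Percent growth came from time-zero, control and test absorbances.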

MDA-MB-468 = test: Cytotoxicity against human MDA-MB-468 cells assessed as cell growth at 100 uM after 48 hrs by sulforhodamine B assay; details: MDA-MB-468, 48 h, read-out: Activity
SF-295 [1] = test: Cytotoxicity against human SF295 cells assessed as cell growth at 1 uM after 48 hrs by sulforhodamine B assay; details: SF-295, 48 h, read-out: Activity
PC-3 = test: Cytotoxicity against human PC3 cells assessed as cell growth at 1 uM after 48 hrs by sulforhodamine B assay; details: PC-3, 48 h, read-out: Activity
HL-60(TB) [2] = test: Cytotoxicity against human HL-60(TB) cells assessed as cell growth at 10 uM after 48 hrs by sulforhodamine B assay; details: HL-60, 48 h, read-out: Activity
How it was run: (§3)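 NCI five-dose screen on the HL-60(TB) leukaemia line, grown in RPMI 1640 with 5% FBS and 2 mM L-glutamine and plated for 24 h before dosing. DMSO stocks were diluted in medium. Cells were exposed 48 h at 37 °C, then settled cells were fixed in 16% TCA (final) and stained with SRB, absorbance 515 nm. Percent growth = (Ti−Tz)/(C−Tz)×100, or (Ti−Tz)/Tz×100 when Ti<Tz.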

HOP-62 = test: Cytotoxicity against human HOP62 cells assessed as cell growth at 10 uM after 48 hrs by sulforhodamine B assay; details: HOP-62, 48 h, read-out: Activity; how it was run: as §2
COLO 205 = test: Cytotoxicity against human COLO205 cells assessed as cell growth at 10 uM after 48 hrs by sulforhodamine B assay; details: COLO 205, 48 h, read-out: Activity; how it was run: as §1
HCT-116 = test: Cytotoxicity against human HCT116 cells assessed as cell growth at 10 uM after 48 hrs by sulforhodamine B assay; details: HCT-116, 48 h, read-out: Activity; how it was run: as §2
SF-295 [3] = test: Cytotoxicity against human SF295 cells assessed as cell growth at 10 uM after 48 hrs by sulforhodamine B assay; details: SF-295, 48 h, read-out: Activity
UACC-257 = test: Cytotoxicity against human UACC257 cells assessed as cell growth at 10 uM after 48 hrs by sulforhodamine B assay; details: UACC-257, 48 h, read-out: Activity
OVCAR-5 = test: Cytotoxicity against human OVCAR5 cells assessed as cell growth at 10 uM after 48 hrs by sulforhodamine B assay; details: OVCAR-5, 48 h, read-out: Activity
SN12C = test: Cytotoxicity against human SN12C cells assessed as cell growth at 10 uM after 48 hrs by sulforhodamine B assay; details: read-out: Activity
SW-620 = test: Cytotoxicity against human SW620 cells assessed as cell growth at 10 '-5 M after 48 hrs by sulforhodamine B assay; details: SW-620, 48 h, read-out: Activity
MDA-MB-435 = test: Cytotoxicity against human MDA-MB-435 cells assessed as cell growth at 10 '-5 M after 48 hrs by sulforhodamine B assay; details: MDA-MB-435, 48 h, read-out: Activity
SF-539 = test: Growth inhibition of human SF539 cells after 48 hrs by sulforhodamine B assay; details: SF-539, 48 h
How it was run: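 Adherent NCI-60 lines were grown in RPMI 1640 with 5% FBS and 2 mM L-glutamine, plated at 5000–40,000 cells/well and preincubated 24 h. They were then exposed to five concentrations (0.01–100 µM, from a DMSO stock) for 48 h at 37 °C, 5% CO2. Cells were fixed with cold TCA (10% final, 60 min, 4 °C) and stained with 0.4% SRB. Dye was solubilized in 10 mM Tris base and A515 read. GI50 was derived from time-zero, control and treated absorbances.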

HL-60(TB) [4] = test: Cytotoxicity against human HL-60(TB) cells assessed as cell growth at 0.01 uM after 48 hrs by sulforhodamine B assay; details: HL-60, 48 h, read-out: Activity; how it was run: as §3
SK-MEL-2 = test: Cytotoxicity against human SK-MEL-2 cells assessed as cell growth at 0.01 uM after 48 hrs by sulforhodamine B assay; details: SK-MEL-2, 48 h, read-out: Activity
EKVX = test: Cytotoxicity against human EKVX cells assessed as cell growth at 10 '-5 M after 48 hrs by sulforhodamine B assay; details: read-out: Activity
How it was run: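 Primary one-dose screen across the NCI 60-line panel at 10 µM. Cells were grown in RPMI 1640 with 5% FBS and 2 mM L-glutamine and held 24 h before drug. Drug was diluted from a DMSO concentrate. Exposure was 48 h at 37 °C, 5% CO2. Cells were fixed with TCA and stained with SRB, with absorbance read at 515 nm. Percent growth was calculated against time-zero and untreated control.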

Row | Structure (SMILES) | growth at 0.01 µM (MDA-MB-231) [%] | growth at 0.1 µM (NCI-H322M) [%] | growth at 0.1 µM (U-251) [%] | growth at 0.1 µM (CAKI-1) [%] | growth at 100 µM (TK-10) [%] | growth at 100 µM (DU-145) [%] | growth at 100 µM (MDA-MB-468) [%] | growth at 1 µM (SF-295 [1]) [%] | growth at 1 µM (PC-3) [%] | growth at 10 µM (HL-60(TB) [2]) [%] | growth at 10 µM (HOP-62) [%] | growth at 10 µM (COLO 205) [%] | growth at 10 µM (HCT-116) [%] | growth at 10 µM (SF-295 [3]) [%] | growth at 10 µM (UACC-257) [%] | growth at 10 µM (OVCAR-5) [%] | growth at 10 µM (SN12C) [%] | growth at 10 µM (SW-620) [%] | growth at 10 µM (MDA-MB-435) [%] | GI50 (SF-539) [µM] | also measured
1 | Cc1ccc2nc(Nc3c(C)cccc3C)sc2c1 | 85 | 105 | 105 | 83 | 72 | 65 | 27 | 44 | 68 | 30 | 39 | 49 | 21 | 15 | 70 | 65 | 36 | 21.6 | -23.7 | 66.8 | LC50 (SF-539): > 100 µM; TGI (SF-539): > 100 µM; growth at 0.01 µM (HL-60(TB) [4]): 107%; growth at 0.01 µM (SK-MEL-2): 94%; growth at 10 µM (EKVX): 54.1%
2 | Clc1cccc(Cl)c1Nc1nc2cccc(Cl)c2s1 | 92 | 102 | 98 | 73 | -67 | -85 | -59 | 33 | 38 | -47 | -93 | -91 | -98 | -87 | -71 | -93 | -94 | -84.9 | -55.9 | 1.48 | LC50 (SF-539): 6.4 µM; TGI (SF-539): 3.08 µM; growth at 0.01 µM (HL-60(TB) [4]): 104%; growth at 0.01 µM (SK-MEL-2): 98%; growth at 10 µM (EKVX): -7.99%
